Results gathered from unrelated publications.
Compare with care: the assays were run in different laboratories.
Target: Serine/threonine-protein kinase 25 (STK25, Homo sapiens, UniProt O00506)

SMILES	test	setting	endpoint	value
COc1cc(Cl)c(C(=O)N[C@@H](CN[C@H]2CC[C@@H](N)CC2)Cc2ccc(C#N)cc2)cc1-c1ccc(CN[C@H](C)c2ccc(C)cc2)o1	enzyme activity, inhibitor	1 µM	remaining activity	104%
Cc1noc([C@H]2C[C@@H](c3ccc(C(F)(F)F)cc3)CN(C(=O)N3CCS(=O)(=O)C3)C2)n1	cell-free assay, competition with immobilised ligand	1 µM	remaining binding	89%
Cc1ccc(C(=O)Nc2ccc(CN3CCN(C)CC3)c(C(F)(F)F)c2)cc1C#Cc1cnc2cccnn12	enzyme activity, inhibitor	23.5 nM	remaining activity	98%
COc1cc2ncnc(Nc3ccc(F)c(Cl)c3)c2cc1OCCCN1CCOCC1	cell-free assay	0.5 µM	remaining signal	97.4%
Cn1c2c(c3ccc(Cl)c(Cl)c31)C(C#N)C(C)(C)NC2=O (centres unmarked)	thermal stability, DSF	10 µM	ΔTm	1.2 °C
COc1cc(-c2cn(C3CCc4ccccc4N(CC(F)(F)F)C3=O)nn2)ccc1-n1ccc(C)n1 (centres unmarked)	cell-free assay, competition with immobilised ligand	1 µM	remaining binding	100%
Cc1cnc(NC2CCOCC2)nc1-n1cnc(C(=O)NC(CN)c2cc(F)cc(Cl)c2)c1 (centres unmarked)	enzyme activity, inhibitor, radiometric	1 µM	remaining activity	71%
Cc1sc(C(=O)NC2COC2)cc1-n1cc(NC(=O)Nc2c(F)cccc2Cl)cn1	enzyme activity, inhibitor	10 µM	remaining activity	70.5%
Cn1cncc1C1=CN(c2ncnc3[nH]cnc23)CCS1	enzyme activity, inhibitor, radiometric	50 nM	inhibition	13.5%
CC(C)(C)c1nc(-c2cccc(NS(=O)(=O)c3c(F)cccc3F)c2F)c(-c2ccnc(N)n2)s1	enzyme activity, inhibitor, radiometric	1 µM	remaining activity	51%
c1ccc(CNc2nc(N3CCOc4ccccc43)nc3c2CCCC3)cc1	target engagement in cells, inhibitor, chemoproteomics	20 mM	inhibition	34.6%
O=C(Nc1cnn(-c2csc(C(=O)NC3COC3)c2)c1)Nc1ccccc1Cl	enzyme activity, inhibitor	5 µM	remaining activity	106%
O=C(NCc1ncc(C(F)(F)F)cc1Cl)c1ccc2c(c1)C1(CCS(=O)(=O)CC1)[C@H](C1CC1)N2S(=O)(=O)c1ccc(F)cc1	cell-free assay, competition with immobilised ligand	1 µM	remaining binding	100%
Cc1cc(NC(=O)c2cccc3cc(-c4cccc5[nH]nc(N)c45)ccc23)ccc1F	enzyme activity, inhibitor	0.1 µM	activity vs control	92%
CNC(=O)c1ccc(Nc2ncc(C(F)(F)F)c(NCc3nccnc3N(C)S(C)(=O)=O)n2)cc1	cell-free assay, competition with immobilised ligand	0.1 µM	remaining binding	85%
CCN1CCC2(CC1)NC(=O)c1c(c3ccc(Cl)c(Cl)c3n1C)C2C#N (racemic)	thermal stability, DSF	10 µM	ΔTm	-0.2 °C
Cc1ccc(Nc2nccc(N(C)c3ccc4c(C)n(C)nc4c3)n2)cc1S(N)(=O)=O	enzyme activity, inhibitor	0.5 µM	remaining activity	97.3%
C[C@H](c1cccc(C#N)c1)n1cc(Cl)cc(C(N)=O)c1=N	cell-free assay, competition with immobilised ligand	1 µM	remaining binding	100%
CN(C)c1ncc(F)c(-c2cnn3ncccc23)n1	binding	1 µM	remaining binding	100%
O=C1NC(=O)c2cc(Nc3ccc(F)cc3)c(Nc3ccc(F)cc3)cc21	cell-free assay	0.5 µM	remaining signal	101%
Cc1cc(C)c(-n2ccn3nc(-c4cccnc4)cc23)cc1NC(=O)c1cc(C#N)cc(S(F)(F)(F)(F)F)c1	cell-free assay, competition with immobilised ligand	0.1 µM	remaining binding	79.1%
COc1cc2ncnc(Nc3ccc(Oc4ccccc4)cc3C)c2cc1OC	enzyme activity, inhibitor	1 µM	inhibition	-2%
CS(=O)(=O)N1CCCC(NC(=O)[C@H](CCC2CCCCC2)NC(=O)c2ccc(CNC(=O)c3cnc4ccccn34)cc2)C1 (some centres unmarked)	cell-free assay, competition with immobilised ligand	0.1 µM	remaining binding	100%
COc1cc(-c2cc(-c3ccc(N4CCNCC4)cc3)cnc2C)cc(OC)c1OC	enzyme activity, inhibitor	0.1 µM	inhibition	1%
C#Cc1cccc(Nc2ncnc3cc(OCCOC)c(OCCOC)cc23)c1	cell-free assay	0.5 µM	remaining signal	99.4%
Cn1c2c(Cl)c(Cl)ccc2c2cc[nH]c(=O)c21	thermal stability, DSF	10 µM	ΔTm	0.5 °C
